ChEMBL document CHEMBL4842326, “Design, synthesis and biological evaluation of 3, 4-disubstituted-imidazolidine-2, 5-dione derivatives as HDAC6 selective inhibitors” (Eur J Med Chem, 2021)

What was measured:
Histone deacetylase 1 = Histone deacetylase 1 (Homo sapiens, UniProt Q13547); assay: Inhibition of HDAC1 (unknown origin) using Ac-LeuGlyLys(Ac)-AMC as substrate preincubated for 10 mins followed by substrate addition and further incubated for incubated for 1 hrs by fluorescence microtiter plate reader assay
Sequence of Histone deacetylase 1 (Q13547 whole entry): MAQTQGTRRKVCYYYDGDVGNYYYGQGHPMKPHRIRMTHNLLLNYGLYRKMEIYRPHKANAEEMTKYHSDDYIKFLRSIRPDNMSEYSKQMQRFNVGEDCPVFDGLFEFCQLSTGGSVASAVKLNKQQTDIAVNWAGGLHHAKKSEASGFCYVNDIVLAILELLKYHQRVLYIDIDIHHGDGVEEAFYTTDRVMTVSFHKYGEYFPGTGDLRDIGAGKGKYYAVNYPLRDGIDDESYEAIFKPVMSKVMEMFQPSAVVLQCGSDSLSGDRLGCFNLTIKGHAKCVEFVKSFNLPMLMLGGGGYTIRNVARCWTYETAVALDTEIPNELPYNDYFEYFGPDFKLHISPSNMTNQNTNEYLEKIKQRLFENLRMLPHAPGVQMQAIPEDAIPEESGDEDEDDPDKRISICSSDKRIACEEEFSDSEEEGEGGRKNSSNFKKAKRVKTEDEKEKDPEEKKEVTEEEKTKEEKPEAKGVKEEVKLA

Histone deacetylase 2 = Histone deacetylase 2 (Homo sapiens, UniProt Q92769)
Sequence of Histone deacetylase 2 (Q92769 whole entry): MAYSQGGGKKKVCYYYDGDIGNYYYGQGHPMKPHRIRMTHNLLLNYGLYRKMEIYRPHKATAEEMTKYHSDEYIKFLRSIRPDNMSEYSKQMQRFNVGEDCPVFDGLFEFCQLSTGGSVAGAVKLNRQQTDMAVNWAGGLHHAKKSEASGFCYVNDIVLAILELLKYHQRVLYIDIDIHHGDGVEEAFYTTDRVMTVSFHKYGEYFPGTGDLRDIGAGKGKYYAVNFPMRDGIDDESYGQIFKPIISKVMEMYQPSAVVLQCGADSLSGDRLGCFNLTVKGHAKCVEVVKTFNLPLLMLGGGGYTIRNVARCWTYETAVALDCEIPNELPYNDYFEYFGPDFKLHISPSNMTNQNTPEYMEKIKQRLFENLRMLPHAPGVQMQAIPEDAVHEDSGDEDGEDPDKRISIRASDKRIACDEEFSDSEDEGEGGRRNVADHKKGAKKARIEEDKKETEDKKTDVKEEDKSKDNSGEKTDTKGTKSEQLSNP

KG-1 = assay: Antiproliferative activity against human KG-1 cells assessed as inhibition of cell proliferation after 48 hrs by MTT assay; format: functional, cell-based; conditions: KG-1, 48 h
Method in brief: (§1)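 Leukemia/myeloma lines grown in RPMI1640 with 10% FBS at 37 °C, 5% CO2; seeded at 3500–4000 cells/well, cultured overnight, then exposed to serial dilutions for 48 h.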

HEL = assay: Antiproliferative activity against human HEL cells assessed as inhibition of cell proliferation after 48 hrs by MTT assay; format: functional, cell-based; method in brief: as §1
Jurkat = assay: Antiproliferative activity against human Jurkat cells assessed as inhibition of cell proliferation after 48 hrs by MTT assay; format: functional, cell-based; method in brief: as §1
HL-60 [1] = assay: Antiproliferative activity against human HL-60 cells assessed as inhibition of cell proliferation after 48 hrs by MTT assay; format: functional, cell-based; conditions: HL-60, 48 h; method in brief: as §1
NCI-H929 = assay: Antiproliferative activity against human NCI-H929 cells assessed as inhibition of cell proliferation after 48 hrs by MTT assay; format: functional, cell-based; conditions: NCI-H929, 48 h; method in brief: as §1
[2] = molecular target: T1, Protein deacetylase HDAC6 (Homo sapiens) (UniProt Q9UBN7); assay: Inhibition of HDAC6 in human HL-60 cells assessed as increase in acetylation of alpha tubulin measured up to 24 hrs by Western blot analysis; format: cell-based; conditions: time hrs <=24
T1 sequence (whole entry): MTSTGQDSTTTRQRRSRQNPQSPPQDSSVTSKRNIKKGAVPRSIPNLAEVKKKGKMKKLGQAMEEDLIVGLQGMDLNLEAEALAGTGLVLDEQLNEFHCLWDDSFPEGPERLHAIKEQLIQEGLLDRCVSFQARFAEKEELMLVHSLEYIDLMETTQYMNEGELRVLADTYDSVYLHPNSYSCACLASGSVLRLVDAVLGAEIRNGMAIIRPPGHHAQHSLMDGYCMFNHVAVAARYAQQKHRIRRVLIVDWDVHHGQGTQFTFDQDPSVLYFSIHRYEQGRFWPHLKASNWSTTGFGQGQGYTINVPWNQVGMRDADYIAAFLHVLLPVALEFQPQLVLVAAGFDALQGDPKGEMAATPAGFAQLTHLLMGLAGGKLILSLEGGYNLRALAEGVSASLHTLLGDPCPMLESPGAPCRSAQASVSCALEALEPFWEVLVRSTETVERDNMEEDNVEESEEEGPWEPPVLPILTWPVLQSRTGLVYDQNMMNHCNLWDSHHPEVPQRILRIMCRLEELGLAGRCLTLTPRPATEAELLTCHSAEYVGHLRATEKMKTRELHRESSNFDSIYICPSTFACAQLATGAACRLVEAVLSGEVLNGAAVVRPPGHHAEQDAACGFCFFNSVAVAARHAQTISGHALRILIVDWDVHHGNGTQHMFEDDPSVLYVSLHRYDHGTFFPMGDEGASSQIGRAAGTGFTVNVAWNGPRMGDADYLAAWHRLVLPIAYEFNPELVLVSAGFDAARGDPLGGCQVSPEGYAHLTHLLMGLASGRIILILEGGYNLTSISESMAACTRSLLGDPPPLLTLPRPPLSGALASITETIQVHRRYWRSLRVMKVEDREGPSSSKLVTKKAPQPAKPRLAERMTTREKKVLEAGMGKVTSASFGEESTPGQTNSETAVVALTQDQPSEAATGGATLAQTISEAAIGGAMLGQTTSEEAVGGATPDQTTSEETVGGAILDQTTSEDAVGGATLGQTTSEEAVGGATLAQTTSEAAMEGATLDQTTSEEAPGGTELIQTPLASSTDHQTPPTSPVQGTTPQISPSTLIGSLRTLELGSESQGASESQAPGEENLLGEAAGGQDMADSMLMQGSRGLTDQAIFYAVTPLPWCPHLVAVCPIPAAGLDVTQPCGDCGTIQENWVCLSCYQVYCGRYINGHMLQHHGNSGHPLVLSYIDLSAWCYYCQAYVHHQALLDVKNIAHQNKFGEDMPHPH
Method in brief: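 HL-60 cells treated 12 h or 24 h, pelleted, lysed in RIPA with 1 mM PMSF on ice 30 min, cleared at 4 °C; lysates run on 12.5% SDS-PAGE, blotted to PVDF, blocked in 5% milk 1 h, probed overnight at 4 °C for acetyl-α-tubulin, acetyl-H3 and GAPDH, secondary 1 h, ECL detection.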

HL-60 [3] = assay: Induction of mitochondrial membrane potential depolarization in human HL-60 cells at 3 uM by fluorescence assay; format: functional, cell-based; conditions: time hrs <=24, TDE = time-dependent effect
Method in brief: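 HL-60 cells (1 × 10^6) seeded overnight, exposed to compound or vehicle (0.2% DMSO) for the indicated times, then loaded with TMRE (100 nM) 30 min at 37 °C; washed three times in PBS, fluorescence read at Ex 540/Em 579 nm.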

HL-60 [4] = assay: Induction of apoptosis in human HL-60 cells assessed as viable cells at 3 uM after 48 hrs by Annexin V-FITC/propidium iodide staining based flow cytometric analysis (reference value: 93.4%); format: functional; conditions: read-out: Activity
Method in brief: (§2)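 HL-60 cells (1 × 10^6/well) exposed 48 h to compound dilutions, collected, PBS-washed, resuspended in Annexin V-FITC binding buffer, stained with propidium iodide and Annexin V-FITC for 15 min, then analysed by flow cytometry.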

HL-60 [5] = assay: Induction of apoptosis in human HL-60 cells assessed as early apoptotic cells at 3 uM after 48 hrs by Annexin V-FITC/propidium iodide staining based flow cytometric analysis (reference value: […]%); format: functional
HL-60 [6] = assay: Induction of apoptosis in human HL-60 cells assessed as necrotic cells at 3 uM after 48 hrs by Annexin V-FITC/propidium iodide staining based flow cytometric analysis (reference value: 0.017%); format: functional; method in brief: as §2
HUVEC = assay: Cytotoxicity against human HUVEC cells assessed as decrease in cell viability after 48 hrs by MTT assay; format: cell-based
Method in brief: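 Normal cells: HUVECs in RPMI1640 with 10% FBS plus 0.1% heparin, GEC-1 in RPMI1640 with 10% FBS. Seeded 8 h, then treated with serial dilutions for 48 h; 0.5% MTT for 4 h, supernatant removed, DMSO added, absorbance read at 570 nm.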

[7] = Stability of the compound in rabbit plasma assessed as decrease in compound degradation incubated up to 12 hrs by HPLC analysis; format: ADME, cell-free, Oryctolagus cuniculus
[8] = molecular target: T1, Protein deacetylase HDAC6 (Homo sapiens); assay: Potency index, ratio of tubastatin-A IC50 to test compound IC50 for HDAC6 (unknown origin) using Ac-LeuGlyLy-s(Ac)-AMC as substrate preincubated for 10 mins followed by substrate addition and further incubated for 2 hrs by fluorescence microtiter plate reader assay
Homo sapiens [9] = species: Homo sapiens; assay: Selectivity ratio of IC50 for HDAC1 (unknown origin) to IC50 for HDAC6 (unknown origin)
Homo sapiens [10] = species: Homo sapiens; assay: Selectivity ratio of IC50 for HDAC2 (unknown origin) to IC50 for HDAC6 (unknown origin)
Homo sapiens [11] = species: Homo sapiens; assay: Selectivity ratio of IC50 for HDAC8 (unknown origin) to IC50 for HDAC6 (unknown origin)

**Q.** Which IC50 (Histone deacetylase 1) does the source give for `O=C(NO)c1ccc(CN2C(=O)C(Cc3ccccc3)N(Cc3cccnc3)C2=O)cc1` (racemic) here?
**A.** Its IC50 is 11.6 µM.

**Q.** And the IC50 (Histone deacetylase 2)?
**A.** The IC50 was 12.3 µM.

**Q.** What about the IC50 (KG-1) of the same compound?
**A.** Its IC50 is 7.04 µM.

**Q.** What about the IC50 (HEL) of the same compound?
**A.** The IC50 was 4.58 µM.

**Q.** And the IC50 (Jurkat)?
**A.** Its IC50 is 9.29 µM.

**Q.** What about the IC50 (HL-60 [1]) of the same compound?
**A.** The IC50 was 3.23 µM.

**Q.** What about the IC50 (NCI-H929) of the same compound?
**A.** Its IC50 is 7.61 µM.

**Q.** And the inhibition [2]?
**A.** The inhibition was “Dose-Dependent Effect”.

**Q.** What about the Activity (HL-60 [3]) of the same compound?
**A.** Its Activity is “Tde”.

**Q.** What about the viability at 3 µM (HL-60 [4]) of the same compound?
**A.** The viability at 3 µM was 79.4%.

**Q.** And the Activity (HL-60 [5])?
**A.** Its Activity is 10.5%.

**Q.** And the Activity (HL-60 [6])?
**A.** Its Activity is 0.035%.

**Q.** What about the IC50 (HUVEC) of the same compound?
**A.** The IC50 was 83.1 µM.

**Q.** What about the Stabilty [7] of the same compound?
**A.** Its Stabilty is “Stable”.

**Q.** And the Ratio IC50 [8]?
**A.** The Ratio IC50 was 12.

**Q.** And the Ratio IC50 (Homo sapiens [9])?
**A.** The Ratio IC50 was 5540.

**Q.** And the Ratio IC50 (Homo sapiens [10])?
**A.** The Ratio IC50 was 5860.

**Q.** What about the Ratio IC50 (Homo sapiens [11]) of the same compound?
**A.** Its Ratio IC50 is 1640.
